For one data set, the species on record is Homo sapiens. The data set is described as follows: Selectivity for human CB1 receptor over human CB2 receptor. A digest of the protocol: (§1)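 GTPγ35S binding was read by anti-Gi antibody-capture scintillation proximity assay. Membranes came from CHO cells expressing human CB1 and from Sf9 cells expressing human CB2. Antagonist dose-responses were run against methanandamide at 80% efficacious dose. Kb = IC50/(1+[agonist]/EC50), with four-parameter fits. Values are the mean ± SEM of at least three independent determinations. Selectivity was taken from the CB1 and CB2 Kb values.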

Data set [1] addresses Cannabinoid receptor 2 (Homo sapiens) (UniProt P34972). Kind of data set: Antagonist activity at human CB2 receptor in Sf9 cells assessed as GTPgammaS binding. It counts as functional, cell-based. The essentials: as §1
In general terms: GTPγS resists hydrolysis and so accumulates on activated G proteins.

Data set [2] is described as follows: Drug uptake in Sprague-Dawley rat frontal cerebral cortex at 30 μg/kg, iv after 8 hrs.
Data set [3] can be described thus: Drug uptake in Rimonabant pretreated Sprague-Dawley rat CB1 rich frontal cerebral cortex at […], iv after 8 hrs. It counts as ADME, organism-based. Details: route intravenous. To be noted: read-out: Drug uptake. A digest of the protocol:
(§2)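 Adult male Sprague-Dawley rats (225–250 g) were used, three per time point. […] Ligand was dosed at 30 μg/kg i.v. in intralipid/1% AcOH diluted with water. Frontal cortex was taken at 0.25–8 h, homogenized in MeCN/0.1% HCO2H, centrifuged, and the supernatant quantified by LC-MS (ng/g).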

A short description of data set [4]: Drug uptake in Rimonabant pretreated Sprague-Dawley rat CB1 rich frontal cerebral cortex at […], iv after 0.25 hrs. Type of data set: ADME, organism-based. Details: route intravenous. Conditions: read-out: Drug uptake. The essentials: as §2
A short description of data set [5]: Drug uptake in Sprague-Dawley rat frontal cerebral cortex at 30 μg/kg, iv after 0.5 hrs.
Data set [6] is described as follows: Drug uptake in Sprague-Dawley rat frontal cerebral cortex at 30 μg/kg, iv after 0.25 hrs.

Sequence of Cannabinoid receptor 2 (Homo sapiens) (P34972 whole entry): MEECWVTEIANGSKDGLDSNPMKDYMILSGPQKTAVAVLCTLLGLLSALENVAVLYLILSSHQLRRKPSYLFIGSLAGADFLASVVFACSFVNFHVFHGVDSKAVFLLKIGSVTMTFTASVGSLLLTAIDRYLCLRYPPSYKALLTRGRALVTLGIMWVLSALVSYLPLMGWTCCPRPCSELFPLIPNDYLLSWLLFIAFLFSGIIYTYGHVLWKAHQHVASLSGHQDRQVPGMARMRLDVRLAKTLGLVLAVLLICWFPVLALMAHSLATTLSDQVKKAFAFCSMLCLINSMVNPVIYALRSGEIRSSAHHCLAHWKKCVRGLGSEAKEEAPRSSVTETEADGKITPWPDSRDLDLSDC

What is called Kb is the equilibrium dissociation constant of an antagonist, usually derived from a functional assay. For the compound `COc1cccc([C@H]2C[C@@H](N[C@H](C)c3ccc(F)cc3)C(=O)N2c2ccc(C(F)(F)F)cc2)c1`, in the data set listed under Homo sapiens, the Selectivity ratio came to 2160. Moreover, in data set [1], the Kb worked out at 466 nM. For the same compound, the concentration at 8 h in data set [2] came to 10.5 ng/g; in data set [3], 0.8 ng/g. Besides, in data set [4], the concentration at 0.25 h turned out to be 17.3 ng/g. Besides, in data set [5], the concentration at 0.5 h was found to be 48 ng/g.

As to `C[C@@H](N[C@@H]1C[C@H](c2cccc(OCF)c2)N(c2ccc(C(F)(F)F)cc2)C1=O)c1ccccc1`, the Selectivity ratio in the data set filed under Homo sapiens stood at 3580. Also, the antagonist dissociation constant (Kb) in data set [1] was 669 nM. The compound further showed a concentration at 8 h in data set [2] of 8.2 ng/g. Also, the concentration at 0.25 h in data set [4] came to 9.7 ng/g. In data set [5], this compound displayed a concentration at 0.5 h of 39.3 ng/g.

As for `C[C@@H](N[C@@H]1C[C@H](c2cccc(OCCF)c2)N(c2ccc(C(F)(F)F)cc2)C1=O)c1ccccc1`, the Selectivity ratio in the data set filed under Homo sapiens is above 19500. Also, in data set [1], the antagonist equilibrium constant (Kb) was above 8260 nM. Moreover, the concentration at 8 h in data set [2] turned out to be 0.7 ng/g. Also, the concentration at 0.25 h in data set [4] came out at 6.5 ng/g; in data set [6], 22 ng/g.

`COc1cccc([C@H]2C[C@@H](N[C@H](C)c3ccccc3)C(=O)N2c2ccc(C(F)(F)F)cc2)c1` [MEPPEP] showed a concentration at 8 h in data set [2] of 8.5 ng/g. The concentration at 0.25 h in data set [4] came to 11.5 ng/g; in data set [6], 39 ng/g.

The values are drawn from ChEMBL document CHEMBL1140137, “Synthesis, ex vivo evaluation, and radiolabeling of potent 1,5-diphenylpyrrolidin-2-one cannabinoid subtype-1 receptor ligands as candidates for in vivo imaging” (J Med Chem, 2008).
